Data from article PMC10962649 (Journal of Food and Drug Analysis, 2024).
Marks after values point to notes of the source that are not given here.

Columns and labels:
MDCKII-WT cells = test: MTT assay for cell viability, MDCKII-WT cells; type: cell-based, canine; details: 150 μM, MDCKII-WT cells (data not shown)
In short: (§1)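 MDCKII cells (wild-type or BCRP-overexpressing, from the Netherlands Cancer Institute) were grown in DMEM with 10% FBS and 1% penicillin-streptomycin-glutamine at 37 °C under 5% CO₂. Viability after exposure to test agents was measured by MTT assay, following a cited method with minor modification.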

MDCKII-BCRP cells = test: MTT assay for cell viability, MDCKII-BCRP cells; type: cell-based, canine; details: 100 μM, MDCKII-BCRP cells (data not shown)
In short: as §1

MRP2 [1] = molecular target: MRP2 (Canis lupus familiaris, UniProt A0A8I3SCV5); test: MRP2 activity: intracellular accumulation of GSMF; type: cell-based; details: MDCKII-WT cells
Sequence of MRP2 (Canis lupus familiaris, UniProt A0A8I3SCV5) (A0A8I3SCV5 1-1544): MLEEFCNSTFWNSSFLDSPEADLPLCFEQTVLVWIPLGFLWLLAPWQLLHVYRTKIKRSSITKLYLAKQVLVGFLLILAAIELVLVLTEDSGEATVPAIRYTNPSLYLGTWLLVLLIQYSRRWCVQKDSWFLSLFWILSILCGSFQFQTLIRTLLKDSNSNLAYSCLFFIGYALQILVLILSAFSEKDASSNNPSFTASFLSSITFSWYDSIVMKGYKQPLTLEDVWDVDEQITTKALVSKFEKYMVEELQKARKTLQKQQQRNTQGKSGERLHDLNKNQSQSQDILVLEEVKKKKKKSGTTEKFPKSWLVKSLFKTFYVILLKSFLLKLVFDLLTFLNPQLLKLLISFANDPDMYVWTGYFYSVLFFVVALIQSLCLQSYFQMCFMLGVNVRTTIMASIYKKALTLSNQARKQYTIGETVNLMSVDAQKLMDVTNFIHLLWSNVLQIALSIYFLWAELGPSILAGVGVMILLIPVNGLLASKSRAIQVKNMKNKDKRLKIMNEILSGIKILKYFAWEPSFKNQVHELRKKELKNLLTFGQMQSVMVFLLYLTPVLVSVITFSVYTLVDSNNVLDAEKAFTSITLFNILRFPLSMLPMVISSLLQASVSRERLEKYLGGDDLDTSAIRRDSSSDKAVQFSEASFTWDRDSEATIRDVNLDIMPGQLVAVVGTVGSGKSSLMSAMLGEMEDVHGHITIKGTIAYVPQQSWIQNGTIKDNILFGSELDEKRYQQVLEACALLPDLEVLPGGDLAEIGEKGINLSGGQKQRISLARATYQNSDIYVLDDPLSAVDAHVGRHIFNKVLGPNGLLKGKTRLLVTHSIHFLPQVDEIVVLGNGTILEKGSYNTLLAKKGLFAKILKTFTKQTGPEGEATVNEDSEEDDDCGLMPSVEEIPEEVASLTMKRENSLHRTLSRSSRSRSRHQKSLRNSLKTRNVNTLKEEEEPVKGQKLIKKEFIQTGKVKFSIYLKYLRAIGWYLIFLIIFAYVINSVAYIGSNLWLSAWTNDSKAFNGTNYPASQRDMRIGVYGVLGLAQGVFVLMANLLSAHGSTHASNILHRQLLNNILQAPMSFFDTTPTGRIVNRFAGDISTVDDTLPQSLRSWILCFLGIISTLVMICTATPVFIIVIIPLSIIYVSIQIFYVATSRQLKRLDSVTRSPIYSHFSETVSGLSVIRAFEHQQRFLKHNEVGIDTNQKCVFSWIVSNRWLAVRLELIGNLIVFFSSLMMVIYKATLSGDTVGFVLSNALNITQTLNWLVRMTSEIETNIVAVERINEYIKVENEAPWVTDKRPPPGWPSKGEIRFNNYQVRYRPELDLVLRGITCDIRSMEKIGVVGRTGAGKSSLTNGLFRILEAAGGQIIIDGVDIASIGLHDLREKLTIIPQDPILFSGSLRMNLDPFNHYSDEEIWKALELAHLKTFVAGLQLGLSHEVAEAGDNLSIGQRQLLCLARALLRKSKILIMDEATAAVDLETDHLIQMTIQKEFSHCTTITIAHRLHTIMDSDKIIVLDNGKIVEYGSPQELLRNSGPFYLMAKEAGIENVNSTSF

BCRP = molecular target: T1, BCRP (Homo sapiens, UniProt Q9UNQ0); details: concentrations of 12.5–100 μM; cited from earlier work
T1 sequence (Q9UNQ0 1-655): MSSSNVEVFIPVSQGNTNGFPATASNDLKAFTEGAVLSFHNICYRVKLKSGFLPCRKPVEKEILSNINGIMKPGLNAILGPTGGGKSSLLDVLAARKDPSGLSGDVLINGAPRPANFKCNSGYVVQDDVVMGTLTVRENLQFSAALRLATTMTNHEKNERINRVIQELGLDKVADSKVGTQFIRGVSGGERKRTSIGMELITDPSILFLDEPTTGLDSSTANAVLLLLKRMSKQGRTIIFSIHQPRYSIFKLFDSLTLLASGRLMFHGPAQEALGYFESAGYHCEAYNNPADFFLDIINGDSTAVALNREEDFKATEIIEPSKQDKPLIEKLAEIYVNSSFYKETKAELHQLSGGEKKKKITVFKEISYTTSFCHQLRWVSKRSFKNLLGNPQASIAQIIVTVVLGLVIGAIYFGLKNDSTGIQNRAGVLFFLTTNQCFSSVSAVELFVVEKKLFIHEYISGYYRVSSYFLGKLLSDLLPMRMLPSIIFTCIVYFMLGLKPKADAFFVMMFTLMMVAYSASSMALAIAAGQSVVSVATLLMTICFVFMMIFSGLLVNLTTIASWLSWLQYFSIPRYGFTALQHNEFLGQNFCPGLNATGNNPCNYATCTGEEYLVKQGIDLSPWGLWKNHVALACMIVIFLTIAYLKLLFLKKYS

MRP2 [2] = molecular target: MRP2 (Homo sapiens, UniProt Q92887); type: cell-based; details: MDCKII-MRP2 cells, 100 μM spiked in blank serum, Fig. 3(C)
Sequence of MRP2 (Homo sapiens, UniProt Q92887) (Q92887 whole entry): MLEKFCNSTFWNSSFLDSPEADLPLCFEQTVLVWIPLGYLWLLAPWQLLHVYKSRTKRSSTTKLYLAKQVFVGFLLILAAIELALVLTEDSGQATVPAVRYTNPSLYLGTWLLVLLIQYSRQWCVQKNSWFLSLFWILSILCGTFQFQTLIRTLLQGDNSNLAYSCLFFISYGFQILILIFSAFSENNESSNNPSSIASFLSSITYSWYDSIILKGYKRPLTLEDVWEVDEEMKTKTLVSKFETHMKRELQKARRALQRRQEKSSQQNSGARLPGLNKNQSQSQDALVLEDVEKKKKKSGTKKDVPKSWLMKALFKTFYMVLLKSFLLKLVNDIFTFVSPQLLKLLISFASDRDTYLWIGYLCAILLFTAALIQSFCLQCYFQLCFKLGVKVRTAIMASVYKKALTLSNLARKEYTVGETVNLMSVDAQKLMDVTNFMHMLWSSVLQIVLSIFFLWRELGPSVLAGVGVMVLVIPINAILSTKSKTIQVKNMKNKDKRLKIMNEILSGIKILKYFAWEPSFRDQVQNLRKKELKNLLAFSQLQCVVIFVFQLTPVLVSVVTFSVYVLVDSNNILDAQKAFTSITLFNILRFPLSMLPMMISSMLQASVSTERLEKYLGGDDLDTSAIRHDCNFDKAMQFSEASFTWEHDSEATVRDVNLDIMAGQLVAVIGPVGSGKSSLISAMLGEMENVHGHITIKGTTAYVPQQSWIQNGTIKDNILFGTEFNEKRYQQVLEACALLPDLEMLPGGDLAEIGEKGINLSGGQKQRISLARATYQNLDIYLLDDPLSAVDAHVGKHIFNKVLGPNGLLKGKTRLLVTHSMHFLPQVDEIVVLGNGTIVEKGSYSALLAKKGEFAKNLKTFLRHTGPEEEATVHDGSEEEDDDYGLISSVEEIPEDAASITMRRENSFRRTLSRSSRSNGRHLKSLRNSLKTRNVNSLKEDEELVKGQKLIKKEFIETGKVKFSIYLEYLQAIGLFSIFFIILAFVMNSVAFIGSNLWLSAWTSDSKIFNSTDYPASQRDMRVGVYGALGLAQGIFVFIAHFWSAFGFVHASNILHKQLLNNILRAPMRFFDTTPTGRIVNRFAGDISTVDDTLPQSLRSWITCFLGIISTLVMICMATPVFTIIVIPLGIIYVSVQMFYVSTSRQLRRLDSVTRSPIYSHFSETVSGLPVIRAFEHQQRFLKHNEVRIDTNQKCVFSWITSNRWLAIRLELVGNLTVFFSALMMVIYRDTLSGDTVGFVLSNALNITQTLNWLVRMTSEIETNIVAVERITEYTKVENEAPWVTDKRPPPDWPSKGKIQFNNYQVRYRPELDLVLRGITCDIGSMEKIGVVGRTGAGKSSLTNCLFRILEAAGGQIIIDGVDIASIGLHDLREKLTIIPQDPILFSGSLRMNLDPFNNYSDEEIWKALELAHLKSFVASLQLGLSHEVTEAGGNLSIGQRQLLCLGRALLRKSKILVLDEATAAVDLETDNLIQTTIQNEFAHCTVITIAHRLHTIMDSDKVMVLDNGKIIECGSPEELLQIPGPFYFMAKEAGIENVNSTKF

[3] = Pharmacokinetics of oral MTX in rats alone and coadministered with MOC; type: in vivo, Sprague–Dawley rats
In short: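 Groups were dosed orally and in parallel: MTX 5.0 mg/kg with an equal volume of water (n = 6), or with decoction given 0.5 h earlier. Rats were fasted overnight. Tail-vein blood (0.5 mL) was drawn at 0.25–48 h, and serum MTX was measured by fluorescence polarization immunoassay using the kit calibration. AUC0-t was derived by noncompartmental analysis.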

[4] = Mortality of rats observed during the pharmacokinetic study; type: in vivo, Sprague–Dawley rats; details: oral MTX 5.0 mg/kg alone or coadministered with MOC (three groups)
In short: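 Male Sprague–Dawley rats (350–450 g) were fasted overnight with water allowed, and food was returned 3 h after dosing. They received oral MTX 5.0 mg/kg, given alone with water or 0.5 h after oral decoction at 2.0 or 4.0 g/kg. A fourth group got 2.0 g/kg thrice daily for 2 days before MTX. Deaths were noted over the 48-h sampling period.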

[5] = 50 μM, MN/HK experiment, Fig. 3(B)

Increase of intracellular accumulation of GSMF (MRP2 [1]; 25 μM, MN/HK experiment, Fig. 3(B)) | Increase of intracellular accumulation of GSMF (MRP2 [1]; [5]) | Increase of intracellular accumulation of GSMF (MRP2 [1]; 50 μM, positive control in MOC experiment, Fig. 3(A)) | Increase of intracellular accumulation of GSMF (MRP2 [2]) | SMILES | Effect on cell viability (MTT) (MDCKII-WT cells) | Effect on cell viability (MTT) (MDCKII-BCRP cells) | Effect on BCRP (BCRP) | AUC0-t of MTX ([3]; oral MTX 5.0 mg/kg + water (MTX alone), n = 6, mean ± S.E.) | AUC0-t of MTX ([3]; oral MTX 5.0 mg/kg, MOC 2.0 g/kg thrice daily for 2 days, 7th dose 0.5 h before MTX, n = 5, mean ± S.E.) | AUC0-t of MTX ([3]; oral MTX 5.0 mg/kg, single dose MOC 2.0 g/kg 0.5 h before MTX, n = 6, mean ± S.E.) | AUC0-t of MTX ([3]; oral MTX 5.0 mg/kg, single dose MOC 4.0 g/kg 0.5 h before MTX, n = 6, mean ± S.E.) | Mortality of rats during the pharmacokinetic study [4]
34% | 75% |  |  | C=CCc1ccc(O)c(-c2ccc(O)c(CC=C)c2)c1 [HK, honokiol] | no toxic effects | no toxic effects | significantly inhibited |  |  |  |  | 
 | 331% | 203% | 72% | CN(C)C(=O)CCSC(SCCC(=O)O)c1cccc(/C=C/c2ccc3ccc(Cl)cc3n2)c1 (centres unmarked) [MK 571, reference compound] |  |  |  |  |  |  |  | 
 | 137% |  |  | C=CCc1ccc(O)c(-c2cc(CC=C)ccc2O)c1 [MN, magnolol] | no toxic effects | no toxic effects | significantly inhibited |  |  |  |  | 
 |  |  |  | CN(Cc1cnc2nc(N)nc(N)c2n1)c1ccc(C(=O)N[C@@H](CCC(=O)O)C(=O)O)cc1 [MTX, Methotrexate] |  |  |  | 44.6 ± 5.0^a μmol·min·mL^−^1 | 250.2 ± 31.2 μmol·min·mL^−^1 | 201.5 ± 39.2 μmol·min·mL^−^1 | 206.8 ± 35.9 μmol·min·mL^−^1 | all survived very well
